Laboratory results from ChEMBL document CHEMBL3232716, “Tailoring cytotoxicity of antimicrobial peptidomimetics with high activity against multidrug-resistant Escherichia coli” (J Med Chem, 2014).
≈ marks a conversion by molar mass, not a printed value. Square brackets hold non-standard residues; d marks the D form. Peptide text beside a SMILES is read from it. hArg = N=C(N)NCCCC[C@H](N)C(=O)O; Nspe = C[C@H](NCC(=O)O)c1ccccc1; Nphe = O=C(O)CNCc1ccccc1

Experiments:
Acinetobacter baumannii = assay: Antibacterial activity against multidrug-resistant Acinetobacter baumannii clinical isolate E2-1228625 after 18 hrs by microdilution broth method; assay type: functional
Staphylococcus aureus = assay: Antibacterial activity against methicillin-resistant Staphylococcus aureus ATCC 33591 after 18 hrs by microdilution broth method; assay type: functional
Procedure, shortened: (§1)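 CLSI broth microdilution. […] Incubated 35 °C in ambient air for 18 h. MIC taken as the lowest concentration with no visible growth versus the compound-free control. Reported as median and range of three independent biological replicates run on separate days.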

HeLa = assay: Cytotoxicity against human HeLa cells after 1 hr by MTS/PMS assay; assay type: cell-based
Procedure, shortened: (§2)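 Monolayers (passage 4–10) grown ~21–25 h to ~90% confluence. Seeding per well: HeLa 8000, HepG2 23 000, NIH 3T3 22 000, IEC-6 16 000, Caco-2 25 000. Cells washed with HBSS/10 mM Hepes pH 7.4 and exposed 1 h at 37 °C, 50 rpm, to compound 0–2000 μM in culture medium. MTS 240 μg/mL/PMS 2.4 μg/mL for 1.5–4 h, A492. Viability referenced to SDS and untreated controls; IC50 from one biological replicate in triplicate.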

Caco-2 = assay: Cytotoxicity against human Caco2 cells after 1 hr by MTS/PMS assay; assay type: cell-based; conditions: Caco-2, 1 h; procedure, shortened: as §2
HepG2 = assay: Cytotoxicity against human HepG2 cells after 1 hr by MTS/PMS assay; assay type: cell-based; conditions: HepG2, 1 h; procedure, shortened: as §2
[1] = Cytotoxicity against rat IEC-6 cells after 1 hr by MTS/PMS assay; assay type: cell-based; conditions: IEC-6, 1 h; procedure, shortened: as §2
[2] = Cytotoxicity against mouse NIH/3T3 cells after 1 hr by MTS/PMS assay; assay type: cell-based; conditions: NIH3T3, 1 h; procedure, shortened: as §2
HUVEC = assay: Cytotoxicity against HUVEC after 1 hr by MTS/PMS assay; assay type: cell-based; conditions: Homo sapiens
Procedure, shortened: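 HUVEC seeded at 15 000 cells/well on collagen-coated wells (0.6 μg/cm2), passage 4–10, grown to ~90% confluence over 21–25 h. Cells exposed to compound (0–2000 μM) in F-12K medium for 1 h at 37 °C. MTS 240 μg/mL with PMS 9.6 μg/mL in HBSS for 1.5–4 h, then A492. Viability referenced to 0.2% SDS and untreated cells; IC50 reported.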

[3] = Hemolytic activity in human RBC after 1 hr; assay type: ADME, cell-based; conditions: Erythrocyte
Procedure, shortened: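 Fresh human erythrocytes washed in PBS pH 7.4. A 0.5% v/v suspension was mixed 1:1 with 2-fold dilutions of compound (8–1024 μM) and incubated 1 h at 37 °C, then centrifuged. Supernatant hemoglobin read at OD414. Melittin 400 μg/mL set 100% lysis and PBS set 0%. Value is the concentration giving 50% lysis.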

[4] = Binding affinity to synthetic POPC/POPG liposomal membrane at 20 uM by circular dichroism analysis; assay type: physicochemical; conditions: artificial membrane
Procedure, shortened: (§3)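 CD spectra recorded with 20 μM test compound and 2 mM liposomes in 10 mM Tris buffer, pH 7.5. Liposomes were roughly 100 nm: POPC/POPG 7:3 (bacterial model) or POPC/POPG/cholesterol 5:3:2 (mammalian model). Lipid concentration was standardized by enzymatic phospholipid colorimetric assay.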

[5] = Binding affinity to cholesterol containing synthetic POPC/POPG liposomal membrane at 20 uM by circular dichroism analysis; assay type: physicochemical; conditions: artificial membrane; procedure, shortened: as §3
Escherichia coli [6] = assay: Antibacterial activity against Escherichia coli ATCC 25922 after 18 hrs by microdilution broth method; assay type: functional; procedure, shortened: as §1
Escherichia coli [7] = assay: Antibacterial activity against extended-spectrum beta-lactamase producing multidrug-resistant and colistin-susceptible Escherichia coli CTX-M-15 clinical isolate Aar 11 after 18 hrs by microdilution broth method; assay type: functional
Escherichia coli [8] = assay: Antibacterial activity against NDM-1 producing Escherichia coli clinical isolate 74859898 after 18 hrs by microdilution broth method; assay type: functional
Enterococcus faecium = assay: Antibacterial activity against vancomycin-resistant Enterococcus faecium ATCC 700221 after 18 hrs by microdilution broth method; conditions: ATCC 700221, 18 h
Enterococcus faecalis = assay: Antibacterial activity against vancomycin-resistant Enterococcus faecalis ATCC 700221 after 18 hrs by microdilution broth method; assay type: functional
Procedure, shortened: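 CLSI broth microdilution. Incubated 35 °C in ambient air for 18 h. MIC taken as the lowest concentration with no visible growth versus the compound-free control. Reported as median and range of three independent biological replicates run on separate days.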

[9] = clinical isolate E2-1228625, 18 h
[10] = clinical isolate 74859898, 18 h

| Molecule | MIC (Acinetobacter baumannii; [9]) | MIC (Staphylococcus aureus; ATCC 33591, 18 h) | IC50 (HeLa) | IC50 (Caco-2) | IC50 (HepG2) | IC50 [1] | IC50 [2] | IC50 (HUVEC) | Activity [4] | Activity [5] | MIC (Escherichia coli [6]; ATCC 25922, 18 h) | MIC (Escherichia coli [7]; CTX-M-15, 18 h) | MIC (Escherichia coli [8]; [10]) | MIC (Enterococcus faecium) | further results |
| --- | --- | --- | --- | --- | --- | --- | --- | --- | --- | --- | --- | --- | --- | --- | --- |
| CC(=O)N[C@@H](CCCCN)C(=O)N(CCC(=O)N[C@@H](CCCCNC(=N)N)C(=O)N(CCC(=O)N[C@@H](CCCCN)C(=O)N(CCC(=O)N[C@@H](CCCCNC(=N)N)C(=O)N(CCC(=O)N[C@@H](CCCCN)C(=O)N(CCC(=O)N[C@@H](CCCCNC(=N)N)C(=O)N(CCC(=O)N[C@@H](CCCCN)C(=O)N(CCC(N)=O)Cc1ccccc1)Cc1ccccc1)Cc1ccccc1)Cc1ccccc1)Cc1ccccc1)Cc1ccccc1)Cc1ccccc1 | 4 µM (≈ 8.84 µg/mL) | 16 µM (≈ 35.4 µg/mL) | 77 µM | 353 µM | 116 µM | 266 µM | 172 µM | 458 µM | Not Active | Not Active | 1 µM (≈ 2.21 µg/mL) | 1 µM (≈ 2.21 µg/mL) | 1 µM (≈ 2.21 µg/mL) | 16 µM (≈ 35.4 µg/mL) | IC50 [3]: > 1020 µM |
| CC(=O)N[C@@H](CCCCN)C(=O)N(CC(=O)N[C@@H](CCCCNC(=N)N)C(=O)N(CC(=O)N[C@@H](CCCCN)C(=O)N(CC(=O)N[C@@H](CCCCNC(=N)N)C(=O)N(CC(=O)N[C@@H](CCCCN)C(=O)N(CC(=O)N[C@@H](CCCCNC(=N)N)C(=O)N(CC(N)=O)Cc1ccccc1)Cc1ccccc1)Cc1ccccc1)Cc1ccccc1)Cc1ccccc1)Cc1ccccc1 (Ac-K[Nphe][hArg][Nphe]K[Nphe][hArg][Nphe]K[Nphe][hArg][Nphe]-NH2) | 64 µM (≈ 118 µg/mL) | 64 µM (≈ 118 µg/mL) | 316 µM | > 1000 µM | 698 µM | 636 µM | 635 µM | > 1000 µM | Not Active | Not Active | 2 µM (≈ 3.67 µg/mL) | 2 µM (≈ 3.67 µg/mL) | 1 µM (≈ 1.84 µg/mL) | 32 µM (≈ 58.8 µg/mL) | IC50 [3]: > 1020 µM |
| CC(=O)N[C@@H](CCCCN)C(=O)N(CC(=O)N[C@@H](CCCCNC(=N)N)C(=O)N(CC(=O)N[C@@H](CCCCN)C(=O)N(CC(=O)N[C@@H](CCCCNC(=N)N)C(=O)N(CC(=O)N[C@@H](CCCCN)C(=O)N(CC(=O)N[C@@H](CCCCNC(=N)N)C(=O)N(CC(N)=O)[C@@H](C)c1ccccc1)[C@@H](C)c1ccccc1)[C@@H](C)c1ccccc1)[C@@H](C)c1ccccc1)[C@@H](C)c1ccccc1)[C@@H](C)c1ccccc1 (Ac-K[Nspe][hArg][Nspe]K[Nspe][hArg][Nspe]K[Nspe][hArg][Nspe]-NH2) | 2 µM (≈ 3.84 µg/mL) | 16 µM (≈ 30.7 µg/mL) | 52 µM | 376 µM | 77 µM | 67 µM | 121 µM | 351 µM | Not Active | Not Active | 2 µM (≈ 3.84 µg/mL) | 4 µM (≈ 7.69 µg/mL) | 2 µM (≈ 3.84 µg/mL) | 2 µM (≈ 3.84 µg/mL) |  |
| CC(=O)N[C@@H](CCCCN)C(=O)N(CC(=O)N[C@@H](CCCCNC(=N)N)C(=O)N(CC(=O)N[C@@H](CCCCN)C(=O)N(CC(=O)N[C@@H](CCCCNC(=N)N)C(=O)N(CC(=O)N[C@@H](CCCCN)C(=O)N(CC(=O)N[C@@H](CCCCNC(=N)N)C(=O)N(CC(=O)N[C@@H](CCCCN)C(=O)N(CC(N)=O)[C@@H](C)c1ccccc1)[C@@H](C)c1ccccc1)[C@@H](C)c1ccccc1)[C@@H](C)c1ccccc1)[C@@H](C)c1ccccc1)[C@@H](C)c1ccccc1)[C@@H](C)c1ccccc1 (Ac-K[Nspe][hArg][Nspe]K[Nspe][hArg][Nspe]K[Nspe][hArg][Nspe]K[Nspe]-NH2) | 1 µM (≈ 2.21 µg/mL) | 16 µM (≈ 35.4 µg/mL) | 21 µM | 182 µM | 35 µM | 30 µM | 67 µM | 145 µM | Not Active | Not Active | 1 µM (≈ 2.21 µg/mL) | 2 µM (≈ 4.42 µg/mL) | 1 µM (≈ 2.21 µg/mL) | 4 µM (≈ 8.84 µg/mL) |  |
| CC(=O)N[C@@H](CCCCNC(=N)N)C(=O)N(CC(=O)N[C@@H](CCCCN)C(=O)N(CC(=O)N[C@@H](CCCCNC(=N)N)C(=O)N(CC(=O)N[C@@H](CCCCN)C(=O)N(CC(=O)N[C@@H](CCCCNC(=N)N)C(=O)N(CC(N)=O)Cc1ccccc1)Cc1ccccc1)Cc1ccccc1)Cc1ccccc1)Cc1ccccc1 (Ac-[hArg][Nphe]K[Nphe][hArg][Nphe]K[Nphe][hArg][Nphe]-NH2) | > 128 µM | 128 µM (≈ 200 µg/mL) | 506 µM | > 1000 µM | 980 µM | 972 µM | > 1000 µM | > 1000 µM | Not Active | Not Active | 8 µM (≈ 12.5 µg/mL) | 16 µM (≈ 25 µg/mL) | 8 µM (≈ 12.5 µg/mL) | 128 µM (≈ 200 µg/mL) |  |
| CC(=O)N[C@@H](CCCCNC(=N)N)C(=O)N(CC(=O)N[C@@H](CCCCN)C(=O)N(CC(=O)N[C@@H](CCCCNC(=N)N)C(=O)N(CC(=O)N[C@@H](CCCCN)C(=O)N(CC(=O)N[C@@H](CCCCNC(=N)N)C(=O)N(CC(N)=O)[C@@H](C)c1ccccc1)[C@@H](C)c1ccccc1)[C@@H](C)c1ccccc1)[C@@H](C)c1ccccc1)[C@@H](C)c1ccccc1 (Ac-[hArg][Nspe]K[Nspe][hArg][Nspe]K[Nspe][hArg][Nspe]-NH2) | 16 µM (≈ 26.1 µg/mL) | 32 µM (≈ 52.2 µg/mL) | 165 µM | 583 µM | 141 µM | 146 µM | 210 µM | 398 µM | Not Active | Not Active | 8 µM (≈ 13.1 µg/mL) | 8 µM (≈ 13.1 µg/mL) | 8 µM (≈ 13.1 µg/mL) | 8 µM (≈ 13.1 µg/mL) |  |
| GENTAMICIN |  |  |  |  |  |  |  |  |  |  |  |  |  |  | MIC (Acinetobacter baumannii): > 128 µM; MIC (Staphylococcus aureus): 0.5 µM; MIC (Enterococcus faecalis): > 128 µM; MIC (Escherichia coli [6]): 0.25 µM; MIC (Escherichia coli [7]): 32 µM; MIC (Escherichia coli [8]): > 128 µM |
